Experimental findings from ChEMBL document CHEMBL4261499, “Chiral disubstituted piperidinyl ureas: a class of dual diacylglycerol lipase-α and ABHD6 inhibitors” (Medchemcomm, 2017) are described below.

Each structure is given as a SMILES string.

Assay [1] has as its target T1, Diacylglycerol lipase-alpha (Homo sapiens, UniProt Q9Y4D2).
T1 sequence (Q9Y4D2 whole entry): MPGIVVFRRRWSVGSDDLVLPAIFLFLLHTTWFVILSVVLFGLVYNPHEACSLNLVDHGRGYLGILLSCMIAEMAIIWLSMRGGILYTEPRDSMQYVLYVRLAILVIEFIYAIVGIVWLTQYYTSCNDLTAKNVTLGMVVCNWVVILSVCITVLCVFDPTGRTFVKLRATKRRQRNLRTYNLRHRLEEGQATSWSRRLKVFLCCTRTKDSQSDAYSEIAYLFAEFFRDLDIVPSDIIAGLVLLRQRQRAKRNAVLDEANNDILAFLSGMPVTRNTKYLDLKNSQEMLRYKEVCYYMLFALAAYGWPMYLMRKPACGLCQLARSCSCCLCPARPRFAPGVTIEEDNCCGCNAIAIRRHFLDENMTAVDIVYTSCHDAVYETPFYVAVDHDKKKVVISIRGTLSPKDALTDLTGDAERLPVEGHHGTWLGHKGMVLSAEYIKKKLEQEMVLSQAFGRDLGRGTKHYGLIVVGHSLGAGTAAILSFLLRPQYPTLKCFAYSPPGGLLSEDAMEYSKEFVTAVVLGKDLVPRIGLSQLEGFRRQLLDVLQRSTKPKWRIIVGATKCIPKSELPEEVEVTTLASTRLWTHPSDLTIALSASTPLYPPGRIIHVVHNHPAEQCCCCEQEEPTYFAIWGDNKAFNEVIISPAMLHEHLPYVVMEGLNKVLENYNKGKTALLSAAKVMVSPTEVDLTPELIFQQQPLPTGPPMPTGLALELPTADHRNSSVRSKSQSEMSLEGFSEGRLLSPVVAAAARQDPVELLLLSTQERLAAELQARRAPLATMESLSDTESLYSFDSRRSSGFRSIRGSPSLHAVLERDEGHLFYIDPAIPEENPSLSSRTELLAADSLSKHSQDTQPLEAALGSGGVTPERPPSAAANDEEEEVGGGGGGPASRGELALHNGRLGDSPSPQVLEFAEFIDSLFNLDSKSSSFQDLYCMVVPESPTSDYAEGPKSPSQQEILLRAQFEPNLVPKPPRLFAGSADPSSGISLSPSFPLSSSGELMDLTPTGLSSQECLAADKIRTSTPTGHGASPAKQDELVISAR
Put plainly: Inhibition of recombinant human DAGLalpha expressed in HEK293 cells using PNP-butyrate as substrate pretreated for 20 to 30 mins followed by substrate addition measured every 60 secs for 20 mins by colorimetric method. The format is cell-based. In a few lines:
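Membrane fraction from HEK293T cells transiently transfected with human DAGLα (PEI transfection, harvested at 72 h). Membranes used at 0.05 μg μL-1 final protein in 50 mM HEPES pH 7.2. Colorimetric readout of para-nitrophenylbutyrate hydrolysis. pIC50 ± SEM.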

For assay [2], the target named is T2, Diacylglycerol lipase-alpha (Mus musculus) (UniProt Q6WQJ1).
T2 sequence (whole entry): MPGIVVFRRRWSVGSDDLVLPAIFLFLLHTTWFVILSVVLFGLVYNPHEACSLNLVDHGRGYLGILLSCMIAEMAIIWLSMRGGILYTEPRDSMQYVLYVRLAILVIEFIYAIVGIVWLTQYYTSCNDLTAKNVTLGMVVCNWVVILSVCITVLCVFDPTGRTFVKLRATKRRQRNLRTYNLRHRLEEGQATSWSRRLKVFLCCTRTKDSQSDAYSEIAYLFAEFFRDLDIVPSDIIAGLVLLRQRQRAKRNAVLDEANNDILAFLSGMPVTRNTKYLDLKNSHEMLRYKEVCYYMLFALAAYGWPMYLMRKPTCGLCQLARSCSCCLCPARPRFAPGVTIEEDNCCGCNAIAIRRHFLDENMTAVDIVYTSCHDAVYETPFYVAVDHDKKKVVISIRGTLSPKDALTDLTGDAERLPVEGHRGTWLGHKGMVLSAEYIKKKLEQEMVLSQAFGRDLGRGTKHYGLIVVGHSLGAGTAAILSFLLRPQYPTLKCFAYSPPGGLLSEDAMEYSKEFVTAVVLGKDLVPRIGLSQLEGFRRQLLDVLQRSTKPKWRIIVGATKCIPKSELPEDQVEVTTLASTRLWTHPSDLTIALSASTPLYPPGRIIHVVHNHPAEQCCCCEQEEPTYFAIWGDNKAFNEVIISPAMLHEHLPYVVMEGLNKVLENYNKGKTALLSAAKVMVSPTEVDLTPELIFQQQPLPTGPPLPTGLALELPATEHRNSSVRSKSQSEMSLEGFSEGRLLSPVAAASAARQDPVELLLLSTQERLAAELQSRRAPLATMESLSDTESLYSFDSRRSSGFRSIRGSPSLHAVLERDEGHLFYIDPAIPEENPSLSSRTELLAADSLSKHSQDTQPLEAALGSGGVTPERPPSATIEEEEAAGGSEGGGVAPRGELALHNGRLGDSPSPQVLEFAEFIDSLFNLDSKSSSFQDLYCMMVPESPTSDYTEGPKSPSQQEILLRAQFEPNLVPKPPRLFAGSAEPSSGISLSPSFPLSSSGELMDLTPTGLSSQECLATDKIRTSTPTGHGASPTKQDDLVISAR
Nature of the assay: Inhibition of MB064 labelling of DAGLalpha in mouse brain homogenates at 10 uM pretreated for 30 mins followed by MB064 addition and measured after 20 mins by activity based protein profiling assay relative to control. The format is tissue-based. In a few lines: (§1)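 Mouse brain membrane proteome preincubated 30 min with inhibitor (10 μM), then labelled with MB064 probe (0.25 μM, 20 min). Readout by gel-based competitive ABPP. Band intensities corrected for protein loading per lane from Coomassie staining. Means ± SEM, n = 3.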

For assay [3], the target named is T3, Monoacylglycerol lipase ABHD6 (Homo sapiens, UniProt Q9BV23).
T3 sequence (Q9BV23 whole entry): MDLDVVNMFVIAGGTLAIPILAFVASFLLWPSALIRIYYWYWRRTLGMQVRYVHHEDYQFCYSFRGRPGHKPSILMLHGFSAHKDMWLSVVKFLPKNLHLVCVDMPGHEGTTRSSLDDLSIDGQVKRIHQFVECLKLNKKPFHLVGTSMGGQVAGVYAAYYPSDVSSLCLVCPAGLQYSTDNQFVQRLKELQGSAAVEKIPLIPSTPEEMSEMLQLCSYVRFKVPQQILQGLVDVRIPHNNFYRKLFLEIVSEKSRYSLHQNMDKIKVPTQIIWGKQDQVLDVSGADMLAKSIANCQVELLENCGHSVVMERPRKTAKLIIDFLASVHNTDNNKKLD
Put plainly: Inhibition of recombinant human ABHD6 expressed in HEK293 cells by AmplifuTM red dye based fluorescence assay. The format is cell-based. In a few lines: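 Membranes from transiently transfected HEK293T cells expressing human ABHD6, 40 μg mL-1 final protein. Real-time coupled fluorescence assay with natural substrate 2-AG (25 μM). Glycerol released is detected via glycerol kinase, glycerol-3-phosphate oxidase and HRP (0.2 U mL-1 each), 0.125 mM ATP and 10 μM Amplifu Red. Assay contains 5% DMSO and 0.5% acetonitrile. pIC50 ± SEM.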

Assay [4] addresses T4, Monoacylglycerol lipase ABHD6 (Mus musculus) (UniProt Q8R2Y0).
T4 sequence (whole entry): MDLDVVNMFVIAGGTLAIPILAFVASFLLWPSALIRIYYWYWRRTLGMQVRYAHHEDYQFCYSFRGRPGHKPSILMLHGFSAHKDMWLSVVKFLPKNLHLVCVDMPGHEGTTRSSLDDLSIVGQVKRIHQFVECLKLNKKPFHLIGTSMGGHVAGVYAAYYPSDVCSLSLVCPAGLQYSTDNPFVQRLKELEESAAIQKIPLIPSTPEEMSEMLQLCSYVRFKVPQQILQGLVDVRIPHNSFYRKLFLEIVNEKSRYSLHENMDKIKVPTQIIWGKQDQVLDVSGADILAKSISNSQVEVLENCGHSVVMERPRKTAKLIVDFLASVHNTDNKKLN
Put plainly: Inhibition of MB064 labelling of ABHD6 in mouse brain homogenates at 10 uM pretreated for 30 mins followed by MB064 addition and measured after 20 mins by activity based protein profiling assay relative to control. Type of assay: tissue-based. In a few lines:
as §1

What is called IC50 is the point on the concentration scale where inhibition reaches its midpoint. For orientation: inhibition means the relative decrease from the control value, in per cent.

On to `O=C(N1CCC=C[C@@H]1COCc1ccccc1)n1cnc(-c2ccc(Br)cc2)c1`, for which the IC50 in assay [1] and in assay [3] was more than 10000 nM each time. The inhibition in assay [2] is -9%.

As for `O=C(N1C[C@H](O)C=C[C@@H]1COCc1ccccc1)n1cc(-c2ccc(-c3ccccc3)cc2)nn1`, the inhibition in assay [4] was found to be 95%; in assay [2], 87%. Moreover, the results for the IC50 in assay [1] and in assay [3] were 25.1 nM and 5.01 nM, respectively.

As for `O=C(Oc1ccc([N+](=O)[O-])cc1)N1CCC=C[C@@H]1COCc1ccccc1`, the IC50 in assay [1] and in assay [3] was more than 10000 nM in each case.

For the compound `O=C(N1CCC=C[C@@H]1Cc1ccccc1)n1cc(-c2ccc(-c3ccccc3)cc2)nn1`, the inhibition in assay [4] worked out at 96%; in assay [2] it was 99%. Further, the results for the IC50 in assay [1] and in assay [3] were 0.794 nM and 2.51 nM, respectively.

As to `O=C(N1CCC=C[C@H]1COCc1ccccc1)n1cc(-c2ccc(-c3ccccc3)cc2)nn1`, the figures for the inhibition in assay [4] and in assay [2] were 84% and 30%, respectively. The IC50 in assay [1] is 1260 nM; in assay [3], 100 nM.

On to `O=C(N1C[C@H](O)C=C[C@H]1COCc1ccccc1)n1cc(-c2ccc(-c3ccccc3)cc2)nn1`, for which the inhibition in assay [4] is 50%; in assay [2], 5%. The IC50 in assay [1] was more than 10000 nM; in assay [3] it was 316 nM.

In the case of `O=C(N1CC=C[C@@H](O)[C@@H]1COCc1ccccc1)n1cc(-c2ccc(-c3ccccc3)cc2)nn1`, the inhibition worked out at 18% in assay [4] and 6% in assay [2]. In addition, the results for the IC50 in assay [1] and in assay [3] were more than 10000 nM and 794 nM, respectively.

Consider `O=C(N1CCC=C[C@@H]1COCc1ccccc1)n1ccc(-c2ccc(-c3ccccc3)cc2)n1`, for which the inhibition in assay [4] is -3%. The IC50 in assay [1] and in assay [3] was more than 10000 nM throughout.

As for `O=C(N1CCC=C[C@@H]1COCc1ccccc1)n1cnc(-c2ccc(-c3ccccc3)cc2)c1`, the IC50 in assay [1] and in assay [3] was more than 10000 nM in each case.

For the compound `O=C(N1CCCC[C@@H]1Cc1ccccc1)n1cc(-c2ccc(-c3ccccc3)cc2)nn1`, the inhibition in assay [4] is 95%; in assay [2], 99%.

With `O=C(N1CCC=C[C@H]1Cc1ccccc1)n1cc(-c2ccc(-c3ccccc3)cc2)nn1`, the figures for the inhibition in assay [4] and in assay [2] were 90% and 83%, respectively. Further, the results for the IC50 in assay [1] and in assay [3] were 79.4 nM and 25.1 nM, respectively.

In the case of `O=C(N1CC=C[C@@H](O)[C@H]1COCc1ccccc1)n1cc(-c2ccc(-c3ccccc3)cc2)nn1`, the values for the inhibition in assay [4] and in assay [2] were 83% and 18%, respectively. Besides, the IC50 in assay [1] is more than 10000 nM; in assay [3], 251 nM.

Take `O=C(N1CCC=C[C@@H]1COCc1ccccc1)n1ccc(-c2ccc(Br)cc2)n1`: the inhibition in assay [4] and in assay [2] was -3% throughout. The IC50 in assay [1] and in assay [3] was more than 10000 nM throughout.

Turning to `O=C(N1C[C@H](O)C=C[C@@H]1Cc1ccccc1)n1cc(-c2ccc(-c3ccccc3)cc2)nn1`, the values for the inhibition in assay [4] and in assay [2] were 96% and 92%, respectively. For the same compound, the concentration for half-maximal inhibition (IC50) in assay [1] was 15.8 nM; in assay [3], 3.16 nM.

`O=C(N1CCC=C[C@@H]1COCc1ccccc1)n1cnc(-c2ccc(-c3ccccc3)cc2)n1`: the half-inhibitory concentration (IC50) in assay [1] and in assay [3] was more than 10000 nM in each case. Further, the inhibition in assay [2] turned out to be 0%.
